Screening results deposited in PubChem by Johns Hopkins Ion Channel Center.
Only some compounds are listed: those with a hit (about 3.8% of all), similar ones and a draw of the others.
KCNQ1 act: potentiates or activates the human KCNQ1 potassium channel; AID 2648; 310,000 tested, 0.35% active; CHO-K1 KCNQ1, thallium flux FluxOR fluorescence; stronger effect = higher value; B-score at 10 µM; P51787;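 active = fluorescence ratio B-score, a plate-corrected score, at least three library SD, with initial intensity B-score within 5 SD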
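assay system = KCNQ1-transfected CHO-K1 cells | medium = assay buffer with matched DMSO | probe or stimulus = depolarizing K+/Tl+ stimulus, K2SO4 and Tl2SO4 each 12.5 mM in 5x stock | dosing = single dose | incubation = dye 90 min, compound 20 min, room temperature | detection = kinetic FluxOR fluorescence, 10 s baseline plus 110 s post-stimulus | evaluation = ratio B score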
hERG protect: compounds protecting human hERG from proarrhythmic drug block | CHO-hERG, FluxOR thallium flux, dofetilide IC70 present | activation (rescue from dofetilide block), less the hit threshold, % at 10 µM | 310,000 tested, 0.51% active;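 active = activation above the mean of controls blocked by dofetilide plus 5 SD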;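 note: thallium influx through hERG after potassium depolarization seen as dye fluorescence rise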
Kir21 inh: Kir2.1 (mouse) channel inhibition; 310,000 tested, 0.85% active; P35561; B-score at 10 µM; HEK293-Kir2.1, FluxOR thallium flux fluorescence; stronger effect = lower value; AID 1672;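 active = fluorescence ratio B-score at or below minus 3 SD of library scores, with starting-brightness B-score within 2 SD, cut at about -4.2 in these data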;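 note: channel flux triggered by added potassium and thallium sulfate stimulus; B-score of peak minus minimum fluorescence over baseline after thallium stimulus; more negative B-score means stronger Kir2.1 block with less thallium influx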
KCNQ1 block: blocks the human KCNQ1 potassium channel. P51787. CHO-K1 KCNQ1, FluxOR thallium flux fluorescence; stronger effect = higher value. B-score at 10 µM. 310,000 tested, 1.3% active. AID 2642;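 active = compounds whose thallium flux B-score, printed positive for inhibition, exceeds three library SD while starting fluorescence stays within three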;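 note: channel opened by potassium depolarization with thallium stimulus after 20 min compound exposure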
KCNK3 inh: human KCNK3 channel inhibition, primary screen; O14649; CHO-KCNK3 thallium flux, FluxOR fluorescence; stronger effect = lower value; B-score at 10 µM; 340,000 tested, 0.84% active; AID 602410;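 active = B-score under library mean minus 4 SD, starting fluorescence ratio at most library mean plus 5 SD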;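 note: more negative B-score means stronger inhibition of thallium flux through KCNK3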
KCNK9 inh: blocks the human KCNK9 two-pore domain potassium channel; Q9NPC2; B-score at 10 µM; HEK293 KCNK9, FluxOR thallium flux fluorescence; stronger effect = lower value; 310,000 tested, 1.2% active;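 active = ratio B-score over 3 SD below the library mean, with starting fluorescence within 5 SD of its mean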;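 note: negative B-score means less thallium flux so channel inhibition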
KCNQ1 inh valid: human KCNQ1 channel inhibition, validation assay. shares compounds with KCNQ1 block. KCNQ1 cell line, FluxOR thallium flux fluorescence. inhibition, % at 10 µM. 1,600 tested, 93% active. AID 588353;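 active = primary screen active, with duplicate mean exceeding buffer control mean plus 3 SD of buffer wells, cut at about 28% in these data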
CHO Tl flux: activity in parental CHO cells lacking KCNQ1 | fluorescence ratio (Tl flux) at 10 µM | 1,600 tested, 21% active | shares compounds with KCNQ1 block | AID 588366 | parental CHO-K1, FluxOR thallium flux fluorescence ratio; stronger effect = lower value; zero means no signal rise above baseline;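 active = mean of duplicate thallium-flux fluorescence ratios in parental host cells more than 5 SD below the buffer control mean, cut at about 0.38 in these data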;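 note: ratio is peak minus minimum fluorescence divided by baseline fluorescence; actives read low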
KCNQ1 ephys val: confirmation of human KCNQ1 potassium channel inhibitors by electrophysiology. shares compounds with KCNQ1 block. KCNQ1-CHO cells, automated patch clamp current. calls only at 10 µM. 490 tested, 20% active. AID 624120;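 active = KCNQ1 current drop exceeding 3 SD of negative control wells, seen in both duplicate runs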;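 note: steady state current during a 2 s step from -80 to +40 mV; negative values mean current inhibition and positive values mean potentiation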
KCNQ2 inh: selectivity of KCNQ1 inhibitors: inhibition of rat KCNQ2 channel | KCNQ2 cells, FluxOR thallium flux fluorescence | 1,600 tested, 71% active | inhibition, % at 10 µM | shares compounds with KCNQ1 block;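 active = mean percent inhibition of the KCNQ2 thallium signal more than 5 SD above the buffer-only control wells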;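 note: KCNQ2 expressed in CHO cells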
KCNQ1 KCNE1 spec: human KCNQ1/KCNE1 inhibition in KCNQ1 specificity screen. shares compounds with KCNQ1 block. KCNQ1/KCNE1 cells, FluxOR thallium flux fluorescence. 1,600 tested, 77% active. inhibition, % at 10 µM;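 active = mean percent inhibition of duplicate wells above the buffer-only control mean plus 3 SD of those controls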
Target sequence (P51787 whole entry, looked up): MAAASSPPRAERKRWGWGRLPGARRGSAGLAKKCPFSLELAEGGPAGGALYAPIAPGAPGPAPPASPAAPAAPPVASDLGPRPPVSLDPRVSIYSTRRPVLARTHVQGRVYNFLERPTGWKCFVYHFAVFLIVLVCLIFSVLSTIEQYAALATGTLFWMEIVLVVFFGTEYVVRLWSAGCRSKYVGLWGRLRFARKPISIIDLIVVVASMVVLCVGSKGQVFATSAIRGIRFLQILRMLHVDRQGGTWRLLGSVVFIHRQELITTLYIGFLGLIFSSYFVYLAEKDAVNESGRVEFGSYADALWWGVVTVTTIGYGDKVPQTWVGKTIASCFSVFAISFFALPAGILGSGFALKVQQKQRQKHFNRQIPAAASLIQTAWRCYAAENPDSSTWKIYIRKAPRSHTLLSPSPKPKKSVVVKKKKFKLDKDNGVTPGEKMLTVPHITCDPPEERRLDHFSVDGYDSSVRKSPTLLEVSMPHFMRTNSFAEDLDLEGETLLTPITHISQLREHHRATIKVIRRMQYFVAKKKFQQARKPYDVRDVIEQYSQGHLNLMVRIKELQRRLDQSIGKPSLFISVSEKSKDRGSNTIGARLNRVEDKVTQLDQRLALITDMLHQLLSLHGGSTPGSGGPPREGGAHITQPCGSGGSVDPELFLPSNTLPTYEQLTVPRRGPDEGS
Numbers stand for hits; n = inactive; x = not tested or not shown; + = active, no number.

SMILES	KCNQ1 act	hERG protect	Kir21 inh	KCNQ1 block	KCNK3 inh	KCNK9 inh	KCNQ1 inh valid	CHO Tl flux	KCNQ2 inh	KCNQ1 KCNE1 spec	others
O=C(CSc1ccccc1)NC1CCCCCC1	n	n	n	n	n	n	x	x	x	x
CCOC(=O)[C@@H]1CCN(Cc2ccccc2)C[C@H]1c1ccccc1	n	n	n	n	n	n	x	x	x	x
COc1ccc(CNC(=O)C2CC(c3ccc(F)cc3)=NO2)cc1 (stereo unspecified)	n	n	n	n	n	n	x	x	x	x
COc1ccc(CCNc2nc(N3CCCCC3)nc(N3CCCCC3)n2)cc1OC	n	n	n	6	n	n	106	0.37	123%	+
CC1CCN(c2oc(Cc3cccc4ccccc34)nc2C#N)CC1	n	n	n	8	n	n	99	n	101%	112%
N#Cc1ccccc1NC(=O)CSc1n[nH]c(-c2ccco2)n1	n	n	n	n	n	n	x	x	x	x
Cc1cc(CN(C)Cc2ccc(OCC(O)CN(C)Cc3ccccc3)cc2)on1 (stereo unspecified)	n	n	n	n	n	n	x	x	x	x
N#Cc1nc(-c2ccco2)oc1N1CCCC1	n	n	n	n	n	n	x	x	x	x
Nc1scc2c(C(=O)O)nn(-c3ccccc3)c(=O)c12	x	x	x	x	n	x	x	x	x	x
Cc1ccc(NC(=O)C2CCN(S(=O)(=O)c3ccc4c(c3)NC(=O)C(C)S4)CC2)cc1Cl (stereo unspecified)	n	n	n	17	n	n	126	n	92%	107%	KCNQ1 ephys val=n
Cc1nn(Cc2cccc(C(=O)O)c2)c(C)c1[N+](=O)[O-]	n	n	n	n	n	n	x	x	x	x
CC1CCCC(NC(=S)Nc2cccc(S(=O)(=O)N(C)C)c2)C1C (stereo unspecified)	n	n	n	8	n	n	35	n	n	n
COc1ccc(N(C(=O)Nc2ccc(Cl)cc2)C2=NCCC2)cc1	n	n	n	12	n	n	130	0.37	132%	200%
CC1(C)CC(=O)C(N=Nc2ccc(S(=O)(=O)N3CCOCC3)cc2)=C(O)C1	n	n	n	n	n	n	x	x	x	x
COc1ccc(-c2nc3ccccc3nc2-c2ccc(OC)cc2)cc1	n	n	n	10	n	n	88	0.34	96%	115%
COc1ccc(/C=N/NC(=O)c2cc3c(ccc4ccccc43)o2)c(OC)c1	n	n	n	18	n	n	82	n	64%	170%
CCN1CCN(C(=O)C2c3cc(OC)c(OC)cc3C(=O)N3CCc4ccccc4C23)CC1 (stereo unspecified)	n	n	n	n	n	n	x	x	x	x
CC(C)C[C@H](NC(=O)OC(C)(C)C)C(=O)N/N=C/c1ccc2nccnc2c1	n	n	n	n	n	n	x	x	x	x
Cc1ccc2nc(/N=C(\N)NC(=O)NC3CCCCC3)nc(C)c2c1	n	n	n	7	n	n	56	n	n	n
Cc1cc(C)cc(NC(=O)C2CCN(S(=O)(=O)c3ccc4c(c3)NC(=O)C(C)S4)CC2)c1 (stereo unspecified)	n	n	n	7	n	n	116	n	98%	131%	KCNQ1 ephys val=n
O=C(OC1CCS(=O)(=O)c2sccc21)c1ccccc1 (stereo unspecified)	n	n	n	n	n	n	x	x	x	x
Cc1ccc2ncc(S(=O)(=O)c3ccccc3)c(N3CCCCC3C)c2c1 (stereo unspecified)	n	n	n	7	n	n	126	0.32	131%	+
NC(=O)c1cc([N+](=O)[O-])ccc1Nc1ccccc1	x	x	x	x	n	x	x	x	x	x
CN(Cc1cccnc1)C(=O)c1cc(COc2ccc3c(c2)CCCC3)on1	n	n	n	7	n	n	115	n	81%	46%	KCNQ1 ephys val=n
CCOC(=O)c1c(C)[nH]c(C)c1C(=O)CSc1nc2ccccc2c(=O)n1-c1ccc(C)cc1	n	n	n	6	n	n	58	n	n	58%
SMILES	KCNQ1 act	hERG protect	Kir21 inh	KCNQ1 block	KCNK3 inh	KCNK9 inh	KCNQ1 inh valid	CHO Tl flux	KCNQ2 inh	KCNQ1 KCNE1 spec	others
O=C(CSc1nc2ccccc2c(=O)n1Cc1ccco1)N1CCN(c2ccccc2)CC1	n	n	n	n	n	n	x	x	x	x
O=C1C=CC2C3C(=O)N(c4ccccc4)C(=O)C3C1N2Cc1ccccc1 (stereo unspecified)	x	x	x	x	n	x	x	x	x	x
CC(=O)c1ccc(NC(=S)NC2CCCC(C)C2C)cc1 (stereo unspecified)	n	n	n	7	n	n	47	n	n	34%
COc1ccc(OCC(=O)Nc2ccc3c(c2)OCO3)cc1	n	n	n	n	n	n	x	x	x	x
Cc1ccc(S(=O)(=O)NC(=O)c2cc(C)n(-c3ccccc3)c2C)cc1	n	n	n	n	n	n	x	x	x	x
Cc1nc(-c2cccc(NC(=O)C(C)Oc3ccccc3)c2)cs1 (stereo unspecified)	n	n	n	n	n	n	x	x	x	x
CCN(CCCNC(=O)c1cc2c(-c3cccc(OC)c3)nn(C)c2s1)Cc1ccccc1	n	n	n	n	n	n	x	x	x	x
O=S(=O)(Nc1c(O)ccc2ccccc12)c1ccccc1	n	n	n	11	n	n	56	n	n	90%
CCOP(=O)(OCC)c1nc(-c2cccc3ccccc23)oc1N1CCOCC1	n	n	n	n	n	n	x	x	x	x
CC1Sc2ccc(S(=O)(=O)N3CCC(C(=O)NCC(C)c4ccccc4)CC3)cc2NC1=O (stereo unspecified)	n	n	n	7	n	n	56	n	n	n
CCN(CC)c1ccc(Nc2nc(N3CCOCC3)c3ccccc3n2)cc1	n	n	n	8	n	n	112	n	117%	100%	KCNQ1 ephys val=n
CCCCOc1cccc(C2C(C(=O)c3ccc(C)o3)=C(O)C(=O)N2c2nnc(C)s2)c1 (stereo unspecified)	n	n	n	9	n	n	146	0.34	105%	n
Cc1ccc(C)c(S(=O)(=O)Nc2ccc(O)c3ccccc23)c1	n	n	n	n	n	n	x	x	x	x
O=C1CC(Cc2ccccc2)C(=O)N1CCc1ccc2c(c1)OCO2 (stereo unspecified)	n	n	n	n	n	n	x	x	x	x
